The source made the active and inactive calls. No cut-off for these calls is given here.
Columns and labels:
[1] = system: Mus musculus; assay: Reduction in morphine dependence expression in CD1 mouse assessed as decrease in expression of naloxone-precipitated withdrawal syndrome at 0.05 mg/kg, ip bid administered 15 mins before last morphine dosing […]; assay type: functional, organism-based; design: dose 0.05 mg/kg
How it was run: (§1)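 In male CD-1 mice, morphine 10 mg/kg sc was given twice daily at 12 h intervals for 6 days, with test agent 0.05 mg/kg ip 15 min before each morphine dose. Jumping was counted, and somatic signs were scored as the sum of rearing, forepaw tremor and teeth chatter. Blind observers; mean ± SEM.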

[2] = system: Mus musculus; assay: Reduction in morphine tolerance acquisition in CD1 mouse assessed as morphine analgesic effect incidence at 0.05 mg/kg, ip bid administered 15 mins before last morphine dosing by radiant heat tail flick test; assay type: functional, organism-based; design: dose 0.05 mg/kg
[3] = target: T1, Alpha-2B adrenergic receptor (Homo sapiens) (UniProt P18089); conditions: CHO
T1 sequence (whole entry): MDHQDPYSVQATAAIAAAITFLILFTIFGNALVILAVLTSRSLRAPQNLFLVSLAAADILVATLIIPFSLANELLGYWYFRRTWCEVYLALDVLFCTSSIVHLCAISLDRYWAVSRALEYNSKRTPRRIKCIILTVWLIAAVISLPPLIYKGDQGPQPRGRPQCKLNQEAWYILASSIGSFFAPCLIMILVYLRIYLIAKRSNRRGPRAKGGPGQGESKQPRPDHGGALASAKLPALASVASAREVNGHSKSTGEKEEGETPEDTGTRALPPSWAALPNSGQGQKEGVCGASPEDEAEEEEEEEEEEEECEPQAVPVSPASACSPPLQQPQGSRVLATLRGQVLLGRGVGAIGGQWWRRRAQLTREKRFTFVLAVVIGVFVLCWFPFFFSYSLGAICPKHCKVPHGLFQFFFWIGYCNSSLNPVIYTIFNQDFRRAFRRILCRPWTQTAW

[4] = system: Mus musculus; assay: Reduction in morphine dependence expression in CD1 mouse assessed as decrease in frequency of jumping at 0.05 mg/kg, ip bid administered 15 mins before last morphine dosing […]; assay type: functional; design: scale not given: the % may be the effect or the level left; conditions: route intraperitoneal; how it was run: as §1
[5] = target: T2, Alpha-2C adrenergic receptor (Homo sapiens) (UniProt P18825); assay: Agonist activity at human Alpha-2C adrenoceptor expressed in CHO cells assessed as induction of extracellular acidification by microphysiometry relative to (-)noradrenaline; assay type: functional, cell-based
T2 sequence (whole entry): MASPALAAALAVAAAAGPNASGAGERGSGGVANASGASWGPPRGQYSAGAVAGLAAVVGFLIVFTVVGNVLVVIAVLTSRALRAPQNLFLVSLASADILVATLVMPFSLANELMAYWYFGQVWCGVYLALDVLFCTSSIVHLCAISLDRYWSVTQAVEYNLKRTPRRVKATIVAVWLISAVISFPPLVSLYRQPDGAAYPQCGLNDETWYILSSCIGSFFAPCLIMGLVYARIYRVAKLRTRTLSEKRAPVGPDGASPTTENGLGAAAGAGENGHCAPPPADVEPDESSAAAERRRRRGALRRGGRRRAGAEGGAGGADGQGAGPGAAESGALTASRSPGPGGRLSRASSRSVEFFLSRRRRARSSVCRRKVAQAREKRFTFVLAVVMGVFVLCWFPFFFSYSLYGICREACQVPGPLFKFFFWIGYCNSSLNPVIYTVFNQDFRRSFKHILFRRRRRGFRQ
How it was run: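 Cytosensor microphysiometry on CHO cells stably expressing one human α2-AR subtype, seeded at 3 × 10⁵ cells/cup and grown 24 h at 37 °C. Cells were perfused with bicarbonate-free DMEM and exposed to agonist for 4 min, with 30 min washes between exposures. The read-out is the change in acidification rate: peak after agonist minus the mean of three prior readings. […] Mean ± SEM, 3–6 experiments.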

[6] = target: T3, Alpha-2A adrenergic receptor (Homo sapiens) (UniProt P08913); assay: Antagonist activity at human alpha2A adrenoceptor expressed in CHO cells assessed as effect on agonist-induced extracellular acidification by microphysiometry; assay type: functional, cell-based
T3 sequence (whole entry): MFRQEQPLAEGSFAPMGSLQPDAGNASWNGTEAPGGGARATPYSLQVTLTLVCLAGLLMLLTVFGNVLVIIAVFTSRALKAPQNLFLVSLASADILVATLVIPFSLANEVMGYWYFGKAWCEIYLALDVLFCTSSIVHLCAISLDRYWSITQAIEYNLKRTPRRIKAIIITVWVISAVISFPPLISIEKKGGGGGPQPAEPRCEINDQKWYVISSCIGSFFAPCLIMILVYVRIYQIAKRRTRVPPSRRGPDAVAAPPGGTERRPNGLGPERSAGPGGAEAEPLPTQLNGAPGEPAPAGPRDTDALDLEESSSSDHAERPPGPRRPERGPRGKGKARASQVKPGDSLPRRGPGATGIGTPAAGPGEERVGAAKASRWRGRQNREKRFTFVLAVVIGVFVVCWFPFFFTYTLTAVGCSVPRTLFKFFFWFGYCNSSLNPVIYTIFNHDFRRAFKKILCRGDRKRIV
How it was run: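 CHO cells stably expressing one human α2-AR subtype were run on the Cytosensor microphysiometer with bicarbonate-free DMEM perfusion. […] Kb = M/(concentration ratio − 1), where the ratio is EC50 with antagonist over EC50 without. Reported as pKb, mean ± SEM of 3–6 experiments.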

[7] = system: Mus musculus; assay: Reduction in morphine tolerance acquisition in CD1 mouse assessed as morphine analgesic effect incidence at 0.05 mg/kg, ip administered as single dose 15 mins before last morphine dosing on test day post morphine challenge by radiant heat tail flick test; assay type: functional; design: scale not given: the % may be the effect or the level left; conditions: route intraperitoneal
How it was run: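 Tolerance was induced in male CD-1 mice with morphine 10 mg/kg sc twice daily at 12 h intervals for 5 days. On day 5, test agent 0.05 mg/kg ip was given once, 15 min before the last morphine injection. Tail-flick antinociception was read 30 min after that injection and expressed as %MPE, with day 1 vs day 5 compared.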

[8] = system: Mus musculus; assay: Reduction in morphine dependence expression in CD1 mouse assessed as decrease in somatic signs at 0.05 mg/kg, ip bid administered 15 mins before last morphine dosing […]; assay type: functional; design: scale not given: the % may be the effect or the level left; conditions: route intraperitoneal; how it was run: as §1

C=CCc1ccccc1OC(C)C1=NCCN1 (racemic) [ALLYPHENYLINE]
Activity [1]: Active | Activity [2]: Active | pEC50 [3]: inactive | Activity [4]: 80% | Intrinsic activity [5]: 0.9 | pKb [6]: 7.4 | Activity [7]: 22% | Activity [8]: 40%

— ChEMBL document CHEMBL1275329, “Fruitful adrenergic α(2C)-agonism/α(2A)-antagonism combination to prevent and contrast morphine tolerance and dependence” (J Med Chem, 2010)
